Hits are enriched below; roughly 2.5% of the tested compounds scored in any of these assays.
NALP1 yeast inh: NALP1 inflammasome inhibitors in reconstituted yeast, colorimetric, S. cerevisiae, triplicate retest. inhibition, % at 10 µM. 280,000 tested, 0.61% active. AID 2071, 2009. S. cerevisiae NALP1/ASC/caspase-1 growth, X-gal OD620, 72 h; in the data active means inhibition mostly above about 24%, no sharp cut-off; inactive means mostly below about 32%
Bfl-1 A1 inh: caspase 3/7 activation in MEF A1-2A-BIM cells, primary screen, A1 inhibitor project, cell-based, luminescence, HTS; Caspase-Glo 3/7 luminescence, 3 h; percent of clofoctol response, vehicle zero; caspase activation, % (no concentration beside the values); 330,000 tested, 0.066% active; AID 2462, 2010;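 active means over half of replicate activation scores above 10%, or exactly half above 10 with the replicate mean above 10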
MC4R ag barr: MC4R agonists recruiting beta-arrestin, primary screen, cell-based, luminescence, agonist arm of biased-ligand search. activation, % at 8.9 µM. U2OS MC4R beta-arrestin complementation; percent of melanotan II response, DMSO zero. Melanocortin receptor 4 (Homo sapiens), P32245. 360,000 tested, 0.98% active;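 active means activation above a per-plate cutoff, the mean activation of sample wells on that plate plus 3 SD, cut at about 8% in these data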
Target sequence (P32245 whole entry, looked up): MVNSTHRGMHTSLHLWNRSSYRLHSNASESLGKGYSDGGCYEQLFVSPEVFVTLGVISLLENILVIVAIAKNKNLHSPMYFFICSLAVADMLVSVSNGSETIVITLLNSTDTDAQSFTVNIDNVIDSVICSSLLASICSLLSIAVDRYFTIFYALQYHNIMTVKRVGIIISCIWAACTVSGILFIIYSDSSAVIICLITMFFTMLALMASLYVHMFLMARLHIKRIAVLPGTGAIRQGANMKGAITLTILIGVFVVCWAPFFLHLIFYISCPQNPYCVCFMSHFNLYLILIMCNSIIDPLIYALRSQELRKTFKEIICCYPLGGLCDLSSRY
MC4R antag cAMP: MC4R antagonists of cAMP signaling, primary screen, cell-based, TR-FRET, antagonist arm of biased-ligand search. Melanocortin receptor 4 (Homo sapiens), P32245. MC4R-expressing cells, MTII-stimulated cAMP, LANCE TR-FRET. inhibition, % at 6.5 µM. 360,000 tested, 0.48% active. AID 540295, 2011;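 active means inhibition above its plate's cutoff, the mean of tested wells on that plate plus 3 SD, cut at about 29% in these data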
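System: U2OS-MC4R stable cell line; Technique: Eu-cAMP/anti-cAMP TR-FRET, emission 671 nm; Repeats: single well per compound; Also added: Melanotan II; Dosing: one concentration, 6.5 µM nominal; Schedule: 30-min compound, 1-h challenge, 1-h detection, room temperature.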
TbMetRS inhib: T. brucei MetRS inhibitors, primary screen, biochemical, luminescence. methionyl-tRNA synthetase (Trypanosoma brucei brucei). purified T. brucei MetRS, ATP depletion, Kinase-Glo luminescence. inhibition, % at 11.9 µM. 360,000 tested, 0.4% active. AID 624268, 2012;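 active means inhibition above a per-plate cutoff of the control wells' mean inhibition plus 3 SD, cut at about 5.5% in these data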
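Assay system: T. brucei methionyl-tRNA synthetase, purified | Medium: HEPES buffer with MgCl2, KCl, DTT, spermine, BSA, pyrophosphatase | Compound: 11.9 µM single point | Incubation: 15 min enzyme-compound preincubation, 2 h reaction, 10 min detection, 25 °C | Measured by: Kinase-Glo luciferase luminescence reporting remaining unconsumed ATP | Measure: % inhibition normalized to control-well medians | Replication: Singlicate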
NALP3 yeast inh: NALP3 inflammasome inhibitors in reconstituted yeast, primary screen, luminescence, uHTS; Yeast reconstituted NLRP3/ASC/caspase-1, beta-gal luminescence, 24 h; 330,000 tested, 0.39% active; inhibition, % at 10 µM;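 active means inhibition of 50% or more; inactive means inhibition below 50%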
U2OS cAMP counter: nonselective cAMP signaling inhibitors, parental cells, counter-screen for MC4R biased antagonist project, cell-based, TR-FRET, U2OS, forskolin, triplicate; LANCE TR-FRET; shares compounds with MC4R antag cAMP; inhibition, % at 6.5 µM; 1,600 tested, 26% active; AID 602193, 2012;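 active means mean inhibition over triplicates above the low-control well mean plus 3 SD, set per campaign, cut at about 13% in these data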;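 further: signal is single emission at 671 nm which falls as cellular cAMP rises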
MC4R antag conf: MC4R cAMP antagonists, retest, confirmation, cell-based, TR-FRET. shares compounds with MC4R antag cAMP. MC4R-expressing cells, MTII-stimulated cAMP. inhibition, % at 6.5 µM. 1,600 tested, 27% active. AID 602195, 2012; in the data active means inhibition above about 29%
A number is an active result; i = inactive; ? = inconclusive; nt = no result given.

SMILES | NALP1 yeast inh | Bfl-1 A1 inh | MC4R ag barr | MC4R antag cAMP | TbMetRS inhib | NALP3 yeast inh | U2OS cAMP counter | MC4R antag conf
CCCCN(C=O)c1c(CC)nc2c(OCC3CCCCC3)cccn12 | nt | nt | i | i | i | nt | nt | nt
COc1ccc(NC(=O)c2cc(-c3ccc(F)cc3OC)n[nH]2)c(OC)c1 | nt | nt | i | 30 | i | nt | i | i
O=C(CN1CCN(S(=O)(=O)c2cccc(Br)c2)CC1)N1CCCCC1 | nt | i | i | i | i | i | nt | nt
C[C@H](NC(=O)c1[nH]cnc1C(=O)Nc1ccc(CNC(=O)OC(C)(C)C)cc1)C(=O)OCc1ccccc1 | nt | i | i | 29 | i | i | i | i
COCCNc1nc2c(c(=O)n(Cc3cccc(Cl)c3)c(=O)n2C)n1C | i | i | i | 29 | i | i | i | i
COc1ccc(C2Nc3cccc4cccc(c34)N2)cc1 | i | i | i | i | i | i | nt | nt
CCOC(=O)N1CCC(N2CCCC(CO)(Cc3cccc(Cl)c3)C2)CC1 (stereo not drawn) | i | i | i | 34 | i | i | i | i
CC1(C(=O)NS(=O)(=O)c2ccccc2Cl)CCN1C(=O)CCc1ccccc1 (stereo not drawn) | nt | nt | i | i | i | nt | nt | nt
COC(=O)Cn1c(=NC(=O)c2ccc(Cl)s2)sc2cc(F)ccc21 | i | i | i | i | i | i | nt | nt
CC(=O)c1ccc(NS(=O)(=O)c2ccc3c(c2)CCC(=O)N3)cc1 | nt | i | i | i | i | i | nt | nt
CC(=O)Nc1cccc(-c2cc(NC(C)=O)c3ncc(-c4ccc(C(C)=O)cc4)n3c2)c1 | nt | nt | 9.0 | 33 | i | nt | i | i
COC(=O)COc1ccc2c(-c3ccc(OC)cc3)cc(=O)oc2c1 | i | i | i | i | i | i | nt | nt
O=c1cc(-c2ccccc2)ss1 | nt | nt | i | i | i | nt | nt | nt
CCOC(=O)c1sc(N2N=C(C)/C(=C\c3ccc(OCC(=O)OC)cc3)C2=O)nc1C | i | i | i | 31 | i | i | i | i
O=C(O)c1cnn(-c2nc(-c3ccc(Br)cc3)cs2)c1C(F)(F)F | i | i | i | 32 | i | i | i | i
CC(NC(=O)CN(c1cccc(C(F)(F)F)c1)S(=O)(=O)c1ccc(Cl)c([N+](=O)[O-])c1)c1ccccc1 (stereo not drawn) | i | i | i | 31 | i | i | 14 | 42
COc1ccccc1-n1cc([C@@H]2C[C@H]3CN(c4ccccc4)C(=O)[C@]34CCCN24)cn1 | i | i | i | 35 | i | i | i | i
CC(C)(CNC(=O)c1ccc([N+](=O)[O-])c(Cl)c1)CNC(=O)c1ccc([N+](=O)[O-])c(Cl)c1 | i | i | i | 31 | i | i | i | 44
CC(OC(=O)CCN=C1NS(=O)(=O)c2ccccc21)C(=O)Nc1ccc(S(N)(=O)=O)cc1 (stereo not drawn) | nt | i | i | i | i | i | nt | nt
COC(=O)/C(C#N)=C/c1c[nH]c2ccccc12 | i | i | i | i | i | i | nt | nt
CCOc1ccc(NC(=O)CSc2ccccc2N)cc1 | i | ? | i | 32 | i | i | i | i
CC(C)(C)c1csc(N/N=C/c2ccc(O)cc2)n1 | i | i | i | i | i | i | nt | nt
CC(C)C[C@H](NC(=O)c1[nH]cnc1C(=O)Nc1ccc(CNC(=O)OC(C)(C)C)cc1)C(=O)OCc1ccccc1 | nt | i | i | 61 | i | i | 18 | 37
CC(C)CNC(=O)COC(=O)c1c2c(nc3ccccc13)/C(=C\c1cccs1)CC2 | nt | nt | i | 29.3 | i | nt | i | i
O=C(NCC(=O)N1CCN(S(=O)(=O)/C=C/c2ccccc2)CC1)c1ccc(Cl)cc1 | nt | i | i | 31 | i | i | i | i
SMILES | NALP1 yeast inh | Bfl-1 A1 inh | MC4R ag barr | MC4R antag cAMP | TbMetRS inhib | NALP3 yeast inh | U2OS cAMP counter | MC4R antag conf
CN(c1ccccc1)S(=O)(=O)c1cccc(NC(=O)CN2CCCc3ccccc32)c1 | nt | i | i | i | i | i | nt | nt
CCCc1cc(=O)oc2c3c(c4c(c12)OC(C)(C)C=C4)OC(C)C(C)C3O (stereo not drawn) | i | i | i | 30 | i | i | i | i
O=C(CN(c1cccc(C(F)(F)F)c1)S(=O)(=O)c1ccc(Cl)c([N+](=O)[O-])c1)NCc1ccccc1 | i | i | i | i | i | i | nt | nt
CC(=O)Nc1ccc(S(=O)(=O)N[C@@H](C)C(=O)OCC(=O)c2ccc(Br)s2)cc1 | nt | nt | i | 34 | i | nt | 33 | 55
Cc1ccc(NC2=C(CC(=O)O)C(c3ccccc3)N(c3ccc(C)cc3)C2=O)cc1 (stereo not drawn) | i | i | i | 30.9 | i | i | i | i
CC1CCCC(C)N1C(=O)COC(=O)CNC(=O)c1ccc(Cl)cc1Cl (stereo not drawn) | nt | i | i | 29.1 | i | i | 18.4 | i
CCCCCCCCN1C(=O)[C@H](CC(=O)NCCC(C)C)C[C@@]2(C(=O)OC)CC(C)(C)CC=C12 | nt | nt | nt | nt | i | nt | nt | nt
CC(C)(C)S(=O)N1Cc2cc(CO)cc(-c3ccccc3)c2[C@@H]1CCO (stereo partly drawn) | nt | nt | i | i | i | nt | nt | nt
CC[C@@]1(C(=O)OC)N[C@H](CN(C)C(=O)COC)[C@@H]2C(=O)N(C)C(=O)[C@@H]21 | nt | nt | i | i | i | i | nt | nt
CCCc1cc(=O)oc2c3c(cc(OCC(=O)N[C@@H](C)C(=O)O)c12)OC(C)(C)CC3 | i | i | i | i | i | i | nt | nt
CC(=O)Nc1ccc(/C=N/Nc2nncc3ccccc23)cc1 | i | i | i | i | i | nt | nt | nt
CN(c1ccccc1)S(=O)(=O)c1ccc(NC(=O)c2nc(S(C)(=O)=O)ncc2Cl)cc1 | i | i | i | 57 | i | i | 26 | 36
COc1ccccc1CN1C[C@@H]2C[C@@H](C3=Cc4cccc(OC)c4OC3)N3CCC[C@@]23C1=O | i | i | i | 33 | i | i | i | i
O=C(NNC(=O)c1ccccc1F)c1ccc(-n2cncn2)c([N+](=O)[O-])c1 | nt | i | i | i | i | i | nt | nt
Oc1ccc(Br)cc1-c1ccnn1-c1ccccc1 | i | i | i | i | i | i | nt | nt
O=C(O)c1cnn(-c2nc(-c3ccc(F)cc3)cs2)c1C(F)(F)F | i | i | i | 32 | i | i | i | i
COc1cc(OC)cc(C(=O)N[C@H](C(=O)NCc2ccccc2)C(C)C)c1 | i | i | i | i | i | i | nt | nt
O=S(=O)(c1ccc(-c2n[nH]c(=S)o2)cc1)N1CCCCC1 | i | i | i | i | i | i | nt | nt
